{"source": "ChEMBL document CHEMBL1156340", "about": "(J Med Chem, 2010)", "key": {"[1]": {"test": "Plasma clearance in dog at 1 mg/kg, iv", "type": "ADME, organism-based, Canis lupus familiaris", "design": "dose 1 mg/kg, route intravenous", "summary_of_the_method": "(§1)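 Single-dose plasma pharmacokinetics with at least 3 animals per study. Tmax comes from oral dosing, and clearance and Vss from the parenteral arm. In rat that arm was given intra-arterially; in mouse, dog and monkey it was intravenous. Bioavailability is absolute, comparing the oral and parenteral arms.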"}, "[2]": {"test": "Tmax in BALB/c mouse at 12 mg/kg, po", "type": "ADME, organism-based", "design": "dose 12 mg/kg, route oral", "details": "in vivo", "summary_of_the_method": "as §1"}, "[3]": {"test": "AUC (0 to 8 h) in BALB/c mouse at 6 mg/kg, iv", "details": "plasma"}, "[4]": {"test": "AUC (0 to 8 h) in BALB/c mouse at 12 mg/kg, po", "details": "plasma"}, "[5]": {"test": "Cmax in cynomolgus monkey at 2 mg/kg, po", "type": "ADME, organism-based, Macaca fascicularis", "design": "dose 2 mg/kg, route oral", "details": "in vivo", "summary_of_the_method": "(§2)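 Single-dose pharmacokinetics in each species by oral and intravenous routes; the rat intravenous arm was given intra-arterially. n ≥ 3 per study. Mouse exposure is reported as AUC0-8h.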"}, "[6]": {"test": "AUC in cynomolgus monkey at 1 mg/kg, iv", "type": "ADME, organism-based, Macaca fascicularis", "design": "dose 1 mg/kg, route intravenous", "details": "plasma", "summary_of_the_method": "(§3)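 Single-dose pharmacokinetic study with at least 3 animals per study; the ia route is intra-arterial administration.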"}, "[7]": {"test": "Cmax in BALB/c mouse at 12 mg/kg, po", "type": "ADME, organism-based", "design": "dose 12 mg/kg, route oral", "details": "in vivo", "summary_of_the_method": "as §2"}, "[8]": {"test": "Oral bioavailability in Sprague-Dawley rat at 10 mg/kg", "type": "ADME, organism-based", "details": "in vivo", "summary_of_the_method": "as §1"}, "[9]": {"test": "Tmax in dog at 2 mg/kg, po", "type": "ADME, organism-based, Canis lupus familiaris", "design": "dose 2 mg/kg, route oral", "details": "in vivo", "summary_of_the_method": "as §1"}, "[10]": {"test": "Crystalline aqueous solubility at pH 7.9", "type": "physicochemical", "details": "aqueous solution"}, "[11]": {"test": "Oral bioavailability in dog at 2 mg/kg, po", "type": "ADME, organism-based, Canis lupus familiaris", "details": "in vivo", "summary_of_the_method": "as §1"}, "[12]": {"test": "Volume of distribution at steady state in Sprague-Dawley rat at 5 mg/kg, ia", "type": "ADME, organism-based", "design": "dose 5 mg/kg, route intra-arterial", "details": "in vivo, read-out: Vdss", "summary_of_the_method": "as §1"}, "[13]": {"test": "Tmax in cynomolgus monkey at 2 mg/kg, po", "type": "ADME, organism-based, Macaca fascicularis", "design": "dose 2 mg/kg, route oral", "details": "in vivo", "summary_of_the_method": "as §1"}, "[14]": {"test": "Oral bioavailability in BALB/c mouse at 12 mg/kg", "type": "ADME, organism-based", "details": "in vivo", "summary_of_the_method": "as §2"}, "[15]": {"test": "AUC in dog at 1 mg/kg, iv", "type": "ADME, organism-based, Canis lupus familiaris", "design": "dose 1 mg/kg, route intravenous", "details": "plasma", "summary_of_the_method": "as §3"}, "[16]": {"test": "Half life in BALB/c mouse at 6 mg/kg, iv", "type": "ADME, organism-based", "design": "dose 6 mg/kg, route intravenous", "details": "in vivo", "summary_of_the_method": "as §2"}, "[17]": {"test": "Cmax in Sprague-Dawley rat at 10 mg/kg, po", "type": "ADME, organism-based", "design": "dose 10 mg/kg, route oral", "details": "in vivo", "summary_of_the_method": "as §2"}, "[18]": {"test": "Half life in dog at 1 mg/kg, iv", "type": "ADME, organism-based, Canis lupus familiaris", "design": "dose 1 mg/kg, route intravenous", "details": "in vivo", "summary_of_the_method": "as §2"}, "[19]": {"test": "Volume of distribution at steady state in BALB/c mouse at 6 mg/kg, iv", "type": "ADME, organism-based", "design": "dose 6 mg/kg, route intravenous", "details": "in vivo, read-out: Vdss", "summary_of_the_method": "as §1"}, "[20]": {"test": "Volume of distribution at steady state in cynomolgus monkey at 1 mg/kg, iv", "type": "ADME, organism-based, Macaca fascicularis", "design": "dose 1 mg/kg, route intravenous", "details": "in vivo, read-out: Vdss", "summary_of_the_method": "as §1"}, "[21]": {"test": "Half life in cynomolgus monkey at 1 mg/kg, iv", "type": "ADME, organism-based, Macaca fascicularis", "design": "dose 1 mg/kg, route intravenous", "details": "in vivo", "summary_of_the_method": "as §2"}, "[22]": {"test": "AUC in cynomolgus monkey at 2 mg/kg, po", "type": "ADME, organism-based, Macaca fascicularis", "design": "dose 2 mg/kg, route oral", "details": "plasma", "summary_of_the_method": "as §3"}, "[23]": {"test": "AUC in Sprague-Dawley rat at 5 mg/kg, ia", "type": "ADME, organism-based", "design": "dose 5 mg/kg, route intra-arterial", "details": "plasma", "summary_of_the_method": "as §3"}, "[24]": {"test": "Plasma clearance in Sprague-Dawley rat at 5 mg/kg, ia", "type": "ADME, organism-based", "design": "dose 5 mg/kg, route intra-arterial", "summary_of_the_method": "as §1"}, "[25]": {"test": "Oral bioavailability in cynomolgus monkey at 2 mg/kg, po", "type": "ADME, organism-based, Macaca fascicularis", "details": "in vivo", "summary_of_the_method": "as §1"}, "[26]": {"test": "Metabolic stability in mouse liver microsomes assessed as glutathione conjugate at 30 uM in presence of glutathione", "type": "ADME, Microsome", "summary_of_the_method": "(§4)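 Liver microsomes (mouse, rat or human) were fortified with 5 mM glutathione and incubated with 30 μM compound, then screened for glutathione conjugates.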"}, "[27]": {"test": "AUC in dog at 2 mg/kg, po", "type": "ADME, organism-based, Canis lupus familiaris", "design": "dose 2 mg/kg, route oral", "details": "plasma", "summary_of_the_method": "as §3"}, "[28]": {"test": "Volume of distribution at steady state in dog at 1 mg/kg, iv", "type": "ADME, organism-based, Canis lupus familiaris", "design": "dose 1 mg/kg, route intravenous", "details": "in vivo, read-out: Vdss", "summary_of_the_method": "as §1"}, "[29]": {"test": "Cmax in dog at 2 mg/kg, po", "type": "ADME, organism-based, Canis lupus familiaris", "design": "dose 2 mg/kg, route oral", "details": "in vivo", "summary_of_the_method": "as §2"}, "[30]": {"test": "Plasma clearance in cynomolgus monkey at 1 mg/kg, iv", "type": "ADME, organism-based, Macaca fascicularis", "design": "dose 1 mg/kg, route intravenous", "summary_of_the_method": "as §1"}, "[31]": {"test": "Half life in Sprague-Dawley rat at 5 mg/kg, ia", "type": "ADME, organism-based", "design": "dose 5 mg/kg, route intra-arterial", "details": "in vivo", "summary_of_the_method": "as §2"}, "[32]": {"test": "Plasma clearance in BALB/c mouse at 6 mg/kg, iv", "type": "ADME, organism-based", "design": "dose 6 mg/kg, route intravenous", "summary_of_the_method": "as §1"}, "[33]": {"test": "Tmax in Sprague-Dawley rat at 10 mg/kg, po", "type": "ADME, organism-based", "design": "dose 10 mg/kg, route oral", "details": "in vivo", "summary_of_the_method": "as §1"}, "Liver microsomes [34]": {"system": "Liver microsomes", "test": "Metabolic stability in human liver microsomes assessed as glutathione conjugate at 30 uM in presence of glutathione", "type": "ADME, Microsome", "summary_of_the_method": "as §4"}, "Liver microsomes [35]": {"system": "Liver microsomes", "test": "Metabolic stability in rat liver microsomes assessed as glutathione conjugate at 30 uM in presence of glutathione", "type": "ADME, Microsome", "summary_of_the_method": "as §4"}, "[36]": {"test": "Crystalline aqueous solubility at pH 6.5", "type": "physicochemical", "details": "aqueous solution"}, "[37]": {"test": "AUC in Sprague-Dawley rat at 10 mg/kg, po", "type": "ADME, organism-based", "design": "dose 10 mg/kg, route oral", "details": "plasma", "summary_of_the_method": "as §3"}}}
{"smiles": "COC(=O)N(CC(=O)O)Cc1cccc(OCc2nc(-c3ccc(Cl)cc3)oc2C)c1", "values": [{"measurement": "clearance", "setting": "[1]", "result": 9.5, "unit": "mL/min/kg"}, {"measurement": "Tmax", "setting": "[2]", "result": 0.25, "unit": "h"}, {"measurement": "AUC(0-8h)", "setting": "[3]", "result": 19.3, "unit": "µM·h"}, {"measurement": "AUC(0-8h)", "setting": "[4]", "result": 33.9, "unit": "µM·h"}, {"measurement": "Cmax", "setting": "[5]", "result": 1.9, "unit": "µM"}, {"measurement": "AUC", "setting": "[6]", "result": 5.8, "unit": "µM·h"}, {"measurement": "Cmax", "setting": "[7]", "result": 23.8, "unit": "µM"}, {"measurement": "bioavailability", "setting": "[8]", "result": 91, "unit": "%"}, {"measurement": "Tmax", "setting": "[9]", "result": 0.9, "unit": "h"}, {"measurement": "solubility thermodynamic", "setting": "[10]", "result": "> 4000", "unit": "µg/mL"}, {"measurement": "bioavailability", "setting": "[11]", "result": 58, "unit": "%"}, {"measurement": "Vd", "setting": "[12]", "result": 0.7, "unit": "L/kg"}, {"measurement": "Tmax", "setting": "[13]", "result": 0.8, "unit": "h"}, {"measurement": "bioavailability", "setting": "[14]", "result": 88, "unit": "%"}, {"measurement": "AUC", "setting": "[15]", "result": 3.9, "unit": "µM·h"}, {"measurement": "half-life", "setting": "[16]", "result": 3, "unit": "h"}, {"measurement": "Cmax", "setting": "[17]", "result": 43, "unit": "µM"}, {"measurement": "half-life", "setting": "[18]", "result": 7.9, "unit": "h"}, {"measurement": "Vd", "setting": "[19]", "result": 1.3, "unit": "L/kg"}, {"measurement": "Vd", "setting": "[20]", "result": 3.5, "unit": "L/kg"}, {"measurement": "half-life", "setting": "[21]", "result": 11.9, "unit": "h"}, {"measurement": "AUC", "setting": "[22]", "result": 8.5, "unit": "µM·h"}, {"measurement": "AUC", "setting": "[23]", "result": 48, "unit": "µM·h"}, {"measurement": "clearance", "setting": "[24]", "result": 4.3, "unit": "mL/min/kg"}, {"measurement": "bioavailability", "setting": "[25]", "result": 75, "unit": "%"}, {"measurement": "Stability", "setting": "[26]", "result": "Stable"}, {"measurement": "AUC", "setting": "[27]", "result": 4.5, "unit": "µM·h"}, {"measurement": "Vd", "setting": "[28]", "result": 1.8, "unit": "L/kg"}, {"measurement": "Cmax", "setting": "[29]", "result": 1, "unit": "µM"}, {"measurement": "clearance", "setting": "[30]", "result": 8.9, "unit": "mL/min/kg"}, {"measurement": "half-life", "setting": "[31]", "result": 3.2, "unit": "h"}, {"measurement": "clearance", "setting": "[32]", "result": 10.8, "unit": "mL/min/kg"}, {"measurement": "Tmax", "setting": "[33]", "result": 0.4, "unit": "h"}, {"measurement": "Stability", "setting": "Liver microsomes [34]", "result": "Stable"}, {"measurement": "Stability", "setting": "Liver microsomes [35]", "result": "Stable"}, {"measurement": "solubility thermodynamic", "setting": "[36]", "result": 280, "unit": "µg/mL"}, {"measurement": "AUC", "setting": "[37]", "result": 88, "unit": "µM·h"}]}
